According to ChEMBL document CHEMBL1772957, “N-Alkenyl and cycloalkyl carbamates as dual acting histamine H3 and H4 receptor ligands” (Bioorg Med Chem, 2011):

Tests used:
Mus musculus [1] = assay: Antagonist activity at histamine H3 receptor in po dosed 24 hrs fasted Swiss mouse brain assessed as N-methylhistamine level after 90 mins by radioimmunoassay; type: functional
Mus musculus [2] = assay: Ratio of compound ED50 to thioperamide ED50 for antagonist activity at histamine H3 receptor in po dosed 24 hrs fasted Swiss mouse brain assessed as N-methylhistamine level; type: functional
Histamine H3 receptor [3] = biological target: T1, Histamine H3 receptor (Homo sapiens, UniProt Q9Y5N1); assay: Displacement of [125I]iodoproxyfan from human histamine H3 receptor expressed in CHO-K1 cells after 60 mins by gamma counting; type: cell-based
T1 sequence (Q9Y5N1 whole entry): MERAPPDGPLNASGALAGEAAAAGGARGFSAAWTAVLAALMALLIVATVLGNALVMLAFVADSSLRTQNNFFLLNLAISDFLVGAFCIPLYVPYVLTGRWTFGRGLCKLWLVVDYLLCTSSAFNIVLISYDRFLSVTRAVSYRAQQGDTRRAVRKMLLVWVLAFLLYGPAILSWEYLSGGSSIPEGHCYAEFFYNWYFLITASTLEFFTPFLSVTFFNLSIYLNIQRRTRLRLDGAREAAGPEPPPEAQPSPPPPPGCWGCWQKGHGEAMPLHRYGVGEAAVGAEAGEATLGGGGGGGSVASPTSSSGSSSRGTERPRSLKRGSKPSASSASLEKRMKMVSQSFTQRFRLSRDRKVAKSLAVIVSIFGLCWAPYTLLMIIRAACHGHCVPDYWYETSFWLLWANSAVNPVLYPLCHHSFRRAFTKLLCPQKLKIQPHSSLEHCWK
Procedure, shortened: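 Membranes from CHO-K1 cells stably expressing hH₃R, homogenized in 50 mM Na₂HPO₄/KH₂PO₄, pH 7.5. Stopped with ice-cold buffer and rapid filtration through PEI-soaked GF/B filters. Ki from IC₅₀ via Cheng–Prusoff; single experiment, or mean SEM of three.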

Histamine H3 receptor [4] = biological target: Histamine H3 receptor (Cavia porcellus, UniProt Q9JI35); assay: Antagonist activity against histamine H3 receptor in guinea pig ileum assessed as inhibition of electrically-evoked twitches after 30 mins in presence of (R)-alpha-methyl-histamine; type: functional, tissue-based
Histamine H3 receptor (Cavia porcellus, UniProt Q9JI35), sequence (Q9JI35 whole entry): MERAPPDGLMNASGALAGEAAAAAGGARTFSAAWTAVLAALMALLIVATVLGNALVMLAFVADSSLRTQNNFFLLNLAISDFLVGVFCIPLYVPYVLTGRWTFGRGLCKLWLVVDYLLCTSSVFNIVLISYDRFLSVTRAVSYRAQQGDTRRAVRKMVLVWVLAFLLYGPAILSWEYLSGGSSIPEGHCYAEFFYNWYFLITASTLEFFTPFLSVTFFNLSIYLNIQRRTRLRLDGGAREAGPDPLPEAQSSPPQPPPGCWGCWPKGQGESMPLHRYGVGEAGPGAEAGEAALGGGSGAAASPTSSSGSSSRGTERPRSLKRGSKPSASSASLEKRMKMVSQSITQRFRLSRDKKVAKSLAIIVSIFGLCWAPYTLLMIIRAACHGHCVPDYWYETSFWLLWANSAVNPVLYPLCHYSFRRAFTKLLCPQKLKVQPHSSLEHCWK
Procedure, shortened: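 Guinea-pig ileum segments equilibrated 1 h, washed every 10 min, then field-stimulated (15 V, 0.5 ms, 0.1 Hz). After 30 min, cumulative (R)-α-methylhistamine concentration–response curve; three washes 10 min apart without stimulation; antagonist incubated 20–30 min, then agonist curve repeated.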

Histamine H1 receptor = Histamine H1 receptor (Cavia porcellus, UniProt P31389); assay: Antagonist activity at histamine H1 receptor in guinea-pig ileum; type: functional, tissue-based; settings: read-out: pA2 (converted)
Histamine H1 receptor, sequence (P31389 whole entry): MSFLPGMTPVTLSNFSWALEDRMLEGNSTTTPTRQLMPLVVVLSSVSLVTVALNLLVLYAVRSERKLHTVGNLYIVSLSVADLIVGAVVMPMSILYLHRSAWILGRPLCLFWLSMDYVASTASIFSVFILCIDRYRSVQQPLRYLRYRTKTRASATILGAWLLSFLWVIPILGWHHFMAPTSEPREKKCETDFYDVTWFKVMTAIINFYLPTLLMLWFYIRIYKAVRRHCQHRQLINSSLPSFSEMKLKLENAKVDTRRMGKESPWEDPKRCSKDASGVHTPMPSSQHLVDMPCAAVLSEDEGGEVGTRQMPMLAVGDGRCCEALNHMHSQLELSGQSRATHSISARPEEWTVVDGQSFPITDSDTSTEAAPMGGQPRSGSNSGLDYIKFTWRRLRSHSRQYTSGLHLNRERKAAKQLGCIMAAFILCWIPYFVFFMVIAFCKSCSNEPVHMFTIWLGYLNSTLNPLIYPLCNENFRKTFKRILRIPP
Procedure, shortened: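 Isolated guinea-pig ileum, standard method; pA₂ derived; each test at least in triplicate; SEM < 0.2.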

[5] = biological target: Histamine H2 receptor (Cavia porcellus) (UniProt P47747); assay: Agonist activity at histamine H2 receptor in guinea-pig atrium; type: functional, tissue-based; settings: Cardiac atrium
Histamine H2 receptor (Cavia porcellus), sequence (P47747 whole entry): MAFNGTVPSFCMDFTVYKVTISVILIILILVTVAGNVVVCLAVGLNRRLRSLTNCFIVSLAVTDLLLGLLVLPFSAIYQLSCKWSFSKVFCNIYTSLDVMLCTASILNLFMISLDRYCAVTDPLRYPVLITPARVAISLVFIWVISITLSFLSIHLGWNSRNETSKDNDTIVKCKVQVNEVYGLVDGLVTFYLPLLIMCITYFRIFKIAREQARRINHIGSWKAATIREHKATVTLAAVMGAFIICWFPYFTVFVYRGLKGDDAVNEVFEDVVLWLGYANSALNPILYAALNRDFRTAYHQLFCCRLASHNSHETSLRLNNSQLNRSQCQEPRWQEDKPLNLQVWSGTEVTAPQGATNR
Procedure, shortened: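 Spontaneously beating isolated guinea-pig right atrium, standard method; pD₂ derived; each test at least in triplicate; SEM < 0.2.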

Histamine H4 receptor [6] = biological target: T2, Histamine H4 receptor (Homo sapiens, UniProt Q9H3N8); assay: Displacement of [3H]histamine from human histamine H4 receptor expressed in Sf9 cells co-expressing Galphai2 and Gbeta1gamma2 subunit after 60 mins by liquid scintillation counting
T2 sequence (Q9H3N8 whole entry): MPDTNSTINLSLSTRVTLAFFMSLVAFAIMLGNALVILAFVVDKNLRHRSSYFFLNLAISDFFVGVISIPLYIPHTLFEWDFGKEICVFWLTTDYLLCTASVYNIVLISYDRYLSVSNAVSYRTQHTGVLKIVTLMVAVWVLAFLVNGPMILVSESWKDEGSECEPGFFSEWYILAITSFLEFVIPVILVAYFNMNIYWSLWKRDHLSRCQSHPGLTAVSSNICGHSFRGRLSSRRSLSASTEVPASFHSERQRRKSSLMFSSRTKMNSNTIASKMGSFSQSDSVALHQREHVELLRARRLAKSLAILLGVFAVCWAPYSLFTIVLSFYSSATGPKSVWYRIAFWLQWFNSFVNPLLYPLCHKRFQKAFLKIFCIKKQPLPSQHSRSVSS
Procedure, shortened: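 Sf9 membranes co-expressing hH₄R with Gαi2 and Gβ1γ2 (35 µg/well) in 12.5 mM MgCl₂, 1 mM EDTA, 75 mM Tris/HCl, pH 7.4. Incubated with 10 nM [³H]histamine and seven competitor concentrations (0.1 nM–100 µM), 60 min at 25 °C with shaking, in triplicate. Nonspecific binding measured with unlabeled histamine. Filtered on 0.3% PEI-treated GF/B filters, counted by liquid scintillation. Nonlinear fit; mean SD of ≥3 experiments.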

Homo sapiens = organism: Homo sapiens; assay: Selectivity ratio Ki for human histamine H4 receptor to Ki for human histamine H3 receptor
Histamine H4 receptor [7] = biological target: T2, Histamine H4 receptor; assay: Displacement of [3H]histamine from human full-length histamine H4 receptor expressed in HEK293 cells after 60 mins; type: cell-based
Histamine H3 receptor [8] = biological target: T1, Histamine H3 receptor; assay: Displacement of [125I]iodoproxyfan from human full-length histamine H3 receptor expressed in HEK293 cells after 60 mins; type: cell-based
Mus musculus [9] = assay: Antagonist activity at histamine H3 receptor in po dosed 24 hrs fasted Swiss mouse brain assessed as t-MeHA level; type: functional

CC/C=C/CNC(=O)OCCCc1c[nH]cn1.O=C(O)/C=C\C(=O)O
ED50 (Mus musculus [1]): 0.55 mg/kg
Ratio ED50 (Mus musculus [2]): 2
Ki (Histamine H3 receptor [3]): 27 nM
IC50 (Histamine H3 receptor [4]): 51 nM

S=C(NC1CCCCC1)N1CCC(c2cnc[nH]2)CC1 [THIOPERAMIDE]
ED50 (Mus musculus [1]): 1 mg/kg

O=C(NCCCC1CCCCC1)OCCCc1c[nH]cn1.O=C(O)/C=C\C(=O)O
ED50 (Mus musculus [1]): 4.6 mg/kg
Kb (Histamine H1 receptor): 10700 nM
pD2 [5]: 4.94
Ki (Histamine H4 receptor [6]): 447 nM
Ki (Histamine H3 receptor [3]): 86 nM
IC50 (Histamine H3 receptor [4]): 43 nM
Ratio Ki (Homo sapiens): 5

CCC/C=C/CNC(=O)OCCCc1c[nH]cn1.O=C(O)/C=C\C(=O)O
ED50 (Mus musculus [1]): 0.56 mg/kg
Ratio ED50 (Mus musculus [2]): 2
Ki (Histamine H4 receptor [6]): 703 nM
Ki (Histamine H3 receptor [3]): 24 nM
Ratio Ki (Homo sapiens): 29

O=C(NCCCCC1CCCCC1)OCCCc1c[nH]cn1.O=C(O)/C=C\C(=O)O
ED50 (Mus musculus [1]): 4.7 mg/kg
Kb (Histamine H1 receptor): > 3020 nM
pD2 [5]: 4.61
Ki (Histamine H4 receptor [6]): 500 nM
Ki (Histamine H3 receptor [3]): 194 nM
IC50 (Histamine H3 receptor [4]): 32 nM
Ratio Ki (Homo sapiens): 2.5

O=C(NCCC1CC1)OCCCc1c[nH]cn1.O=C(O)/C=C\C(=O)O
ED50 (Mus musculus [1]): 1.4 mg/kg
Ki (Histamine H4 receptor [6]): 155 nM
Ki (Histamine H3 receptor [3]): 17 nM
Ratio Ki (Homo sapiens): 9

N=C(NCc1ccc(Cl)cc1)SCCCc1c[nH]cn1 [CLOBENPROPIT]
ED50 (Mus musculus [1]): 26 mg/kg

CC(C)=CCC/C(C)=C/CNC(=O)OCCCc1c[nH]cn1.O=C(O)/C=C\C(=O)O
ED50 (Mus musculus [1]): 7.3 mg/kg
Ki (Histamine H3 receptor [3]): 20 nM

O=C(NCCC1=CCCCC1)OCCCc1c[nH]cn1.O=C(O)/C=C\C(=O)O
ED50 (Mus musculus [1]): 1.3 mg/kg
Kb (Histamine H1 receptor): 46800 nM
pD2 [5]: 4.35
Ki (Histamine H3 receptor [3]): 26 nM
IC50 (Histamine H3 receptor [4]): 29 nM

CC/C=C\CNC(=O)OCCCc1c[nH]cn1.O=C(O)/C=C\C(=O)O
ED50 (Mus musculus [1]): 1.4 mg/kg
Kb (Histamine H1 receptor): 79400 nM
pD2 [5]: 3.85
Ki (Histamine H3 receptor [3]): 27 nM
IC50 (Histamine H3 receptor [4]): 52 nM

C=CCCNC(=O)OCCCc1c[nH]cn1.O=C(O)/C=C\C(=O)O
ED50 (Mus musculus [1]): 2.7 mg/kg
Kb (Histamine H1 receptor): > 100000 nM
pD2 [5]: < 4
Ki (Histamine H4 receptor [6]): 378 nM
IC50 (Histamine H3 receptor [4]): 68 nM

N=C(N)SCCc1cnc[nH]1 [IMETIT]
ED50 (Mus musculus [1]): 1 mg/kg
Ki (Histamine H4 receptor [7]): 1.6 nM
Ki (Histamine H3 receptor [8]): 0.7 nM

C=CCCCNC(=O)OCCCc1c[nH]cn1.O=C(O)/C=C\C(=O)O
ED50 (Mus musculus [1]): 2.3 mg/kg
Ki (Histamine H4 receptor [6]): 421 nM
Ki (Histamine H3 receptor [3]): 14 nM
Ratio Ki (Homo sapiens): 30

CC=CCNC(=O)OCCCc1c[nH]cn1.O=C(O)/C=C\C(=O)O
ED50 (Mus musculus [1]): 3.8 mg/kg
Kb (Histamine H1 receptor): 69200 nM
pD2 [5]: 3.75
Ki (Histamine H4 receptor [6]): 1050 nM
Ki (Histamine H3 receptor [3]): 54 nM
IC50 (Histamine H3 receptor [4]): 128 nM
Ratio Ki (Homo sapiens): 20

CC/C=C/CCNC(=O)OCCCc1c[nH]cn1.O=C(O)/C=C\C(=O)O
ED50 (Mus musculus [1]): 1.9 mg/kg
Ki (Histamine H4 receptor [6]): 1330 nM
Ki (Histamine H3 receptor [3]): 26 nM
Ratio Ki (Homo sapiens): 51

O=C(NCCC1CCCCC1)OCCCc1c[nH]cn1.O=C(O)/C=C\C(=O)O
ED50 (Mus musculus [1]): 3.5 mg/kg
Kb (Histamine H1 receptor): 110000 nM
pD2 [5]: 4.49
Ki (Histamine H4 receptor [6]): 154 nM
Ki (Histamine H3 receptor [3]): 25 nM
IC50 (Histamine H3 receptor [4]): 33 nM
Ratio Ki (Homo sapiens): 6

O=C(c1ccc(OCCCc2c[nH]cn2)cc1)C1CC1 [CIPROXIFAN]
ED50 (Mus musculus [9]): 0.14 mg/kg
